Test results taken from ChEMBL document CHEMBL3861990, “Elaboration of a proprietary thymidylate kinase inhibitor motif towards anti-tuberculosis agents” (Bioorg Med Chem, 2016).

Legend:
[1] = Inhibition of recombinant Mycobacterium tuberculosis TMPK using dTMP as substrate measured after 1 min in presence of ATP/pyruvate kinase/lactate dehydrogenase/nucleoside diphosphate kinase by coupled spectrophotometric assay
Method in brief: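 Medium: 50 mM Tris-HCl pH 7.4, 50 mM KCl, 2 mM MgCl2, 0.2 mM NADH, 1 mM phosphoenolpyruvate, and 2 units each of LDH, pyruvate kinase and NDP kinase. ATP fixed at 0.5 mM and dTMP at 0.05 mM. Analogues varied from 0.01 to 1 mM. Result reported as Ki.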

[2] = Inhibition of recombinant Mycobacterium tuberculosis TMPK expressed in Escherichia coli using dTMP as substrate in presence of ATP/pyruvate kinase/lactate dehydrogenase/nucleoside diphosphate kinase by coupled spectrophotometric assay
Method in brief: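 Coupled assay read at 334 nm. Medium: 50 mM Tris-HCl pH 7.4, 50 mM KCl, 2 mM MgCl2, 0.2 mM NADH, 1 mM phosphoenolpyruvate, and 2 units each of LDH, pyruvate kinase and NDP kinase. ATP fixed at 0.5 mM and dTMP at 0.05 mM. Analogues varied from 0.01 to 1 mM. Result reported as Ki.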

Structure (SMILES)	Ki [1] [µM]	Ki [2] [µM]
Cc1cn(C2CCCN(C(=O)c3ccc(Oc4ccccc4)cc3)C2)c(=O)[nH]c1=O (racemic)	14.4	
Cc1cn(CC2CCN(Cc3cccc(Oc4ccccc4)c3)C2)c(=O)[nH]c1=O (racemic)	111	
Cc1cn([C@@H]2CCN(Cc3cccc(Oc4ccccc4)c3)C2)c(=O)[nH]c1=O	8.2	
Cc1cn(C2CCCN(C(=O)c3cccc(Oc4ccccc4)c3)C2)c(=O)[nH]c1=O (racemic)	2.1	
Cc1cn(CC2CCCN(Cc3cccc(Oc4ccccc4)c3)C2)c(=O)[nH]c1=O (racemic)	186	
Nc1nc(=O)n([C@H]2C[C@H](O)[C@@H](CO)O2)cc1Br	5	
Cc1cn([C@H]2CCCN(Cc3ccc(Oc4ccccc4)cc3)C2)c(=O)[nH]c1=O	21.5	
Cc1cn([C@H]2CCN(Cc3cccc(Oc4ccccc4)c3)C2)c(=O)[nH]c1=O	7.8	
Cc1cn([C@@H]2CCCN(Cc3ccc(Oc4ccccc4)cc3)C2)c(=O)[nH]c1=O	138	
Cc1cn(C/C=C\CN2c3cccc4cccc(c34)S2(=O)=O)c(=O)[nH]c1=O		0.27
Cc1cn(CC2CCN(Cc3ccc(Oc4ccccc4)cc3)C2)c(=O)[nH]c1=O (racemic)	267	
Cc1cn(C2CCCN(Cc3ccc(Oc4ccccc4)cc3)C2)c(=O)[nH]c1=O (racemic)	22.3	
